Assay type in all cases: functional
One assay relates to Aspergillus fumigatus. Briefly: Tested for in vitro antifungal activity against Aspergillus fumigatus ATCC 26430. An outline of the steps:
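Mould grown in microplates in RPMI1640 buffered at pH 7.0, incubated at 30 °C. MIC is the lowest test-compound concentration that inhibits growth by 80%.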

Assay [1] concerns Candida albicans. As to the kind of experiment: Tested for in vitro antifungal activity against Candida albicans ATCC 24433. In outline: (§1)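 Microplate growth assay in RPMI1640 medium buffered at pH 7.0, incubated at 35 °C. MIC is the lowest test-compound concentration that inhibits fungal growth by 80%.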
Assay [2] relates to Candida albicans. As to the kind of experiment: Tested for in vitro antifungal activity against Candida albicans ATCC 24433 in the presence of horse serum (20%). In outline:
(§2)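 RPMI1640 medium buffered at pH 7.0, with 20% horse serum added for the incubation. Microplates incubated at 35 °C. MIC is the lowest concentration giving 80% inhibition of fungal growth.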

For assay [3], the system named is Candida albicans. As to the kind of experiment: Tested for in vitro antifungal activity against Candida albicans ATCC 64550. An outline of the steps:
as §1

The subject of assay [4] is Candida albicans. As to the kind of experiment: Tested for in vitro antifungal activity against Candida albicans SANK51486. In outline: as §1
Assay [5] has as its system Candida albicans. Briefly: Tested for in vitro antifungal activity against Candida albicans SANK51486 in the presence of horse serum (20%). In outline:
as §2

Assay [6] concerns Candida albicans. As to the kind of experiment: Tested for in vitro antifungal activity against Candida albicans TIMM3164. In outline:
as §1

Another assay relates to Candida parapsilosis. Briefly: Tested for in vitro antifungal activity against Candida parapsilosis ATCC 90018. As to conditions: Lodderomyces parapsilosis. In outline: as §1
The test system of a further assay is Cryptococcus neoformans. As to the kind of experiment: Tested for in vitro antifungal activity against Cryptococcus neoformans TIMM1855. In outline: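 Yeast grown in microplates in yeast nitrogen base buffered at pH 7.0, incubated at 35 °C. MIC is the lowest concentration inhibiting growth by 80%.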
A further assay concerns Candida tropicalis. Briefly: Tested for in vitro antifungal activity against Candida tropicalis ATCC750. In outline:
as §1

The subject of another assay is Nakaseomyces glabratus. Briefly: Tested for in vitro antifungal activity against Candida glabrata ATCC 90030. In outline: as §1

Each structure is given as a SMILES string. Converted amounts (≈) assume the structure as drawn. Some results are limits rather than exact numbers.

One may read the MIC as the smallest concentration in the dilution series that meets the test's criterion for growth inhibition. As to `C=C(C)CN1C[C@H](OCC23C[C@@H]4[C@H](C)CC[C@H]4C4(C=O)CC2C=C(C(C)C)C34C(=O)O)O[C@H](C)[C@@H](OC)C1` (stereo not given in full), the minimal inhibitory concentration (MIC) in the assay on Aspergillus fumigatus is above 16 µg/mL; in the assay on Candida albicans [1], 0.031 µg/mL (≈ 0.0585 µM); in the assay with Candida albicans [2], 0.5 µg/mL; against Candida albicans [3], 0.031 µg/mL (≈ 0.0585 µM); against Candida albicans [4], 0.016 µg/mL (≈ 0.0302 µM); with Candida albicans [5], 0.25 µg/mL. In addition, the MIC in the assay with Candida albicans [6] is 0.031 µg/mL (≈ 0.0585 µM); in the assay on Candida parapsilosis, above 16 µg/mL; in the assay with Cryptococcus neoformans, 0.25 µg/mL (≈ 0.472 µM); in the assay with Candida tropicalis, 0.125 µg/mL (≈ 0.236 µM); with Nakaseomyces glabratus, 0.25 µg/mL (≈ 0.472 µM).
For the molecule `CO[C@H]1CN(Cc2ccc(C)cc2)C[C@H](OCC23C[C@@H]4[C@H](C)CC[C@H]4C4(C=O)CC2C=C(C(C)C)C34C(=O)O)O[C@@H]1C` (stereo not given in full), the MIC was above 16 µg/mL in the assay on Aspergillus fumigatus; 0.063 µg/mL (≈ 0.109 µM) with Candida albicans [1]; 8 µg/mL in the assay on Candida albicans [2]; 0.125 µg/mL (≈ 0.216 µM) in the assay with Candida albicans [3]; at most 0.031 µg/mL against Candida albicans [4]; 2 µg/mL in the assay with Candida albicans [5]. Also, the MIC in the assay with Candida albicans [6] was 0.125 µg/mL (≈ 0.216 µM); in the assay on Candida parapsilosis, above 16 µg/mL; against Cryptococcus neoformans it was above 16 µg/mL; in the assay on Candida tropicalis it was 1 µg/mL (≈ 1.72 µM); with Nakaseomyces glabratus it was 2 µg/mL (≈ 3.45 µM).
Turning to `CO[C@H]1CN(Cc2ccc(C#N)cc2)C[C@H](OCC23C[C@@H]4[C@H](C)CC[C@H]4C4(C=O)CC2C=C(C(C)C)C34C(=O)O)O[C@@H]1C` (stereo not given in full), the MIC in the assay on Aspergillus fumigatus is above 16 µg/mL; against Candida albicans [1], 0.063 µg/mL (≈ 0.107 µM); in the assay with Candida albicans [2] it was 2 µg/mL; against Candida albicans [3], 0.063 µg/mL (≈ 0.107 µM); against Candida albicans [4], at most 0.031 µg/mL; with Candida albicans [5], 1 µg/mL. The MIC is 0.063 µg/mL (≈ 0.107 µM) with Candida albicans [6]; above 16 µg/mL in the assay on Candida parapsilosis; 8 µg/mL (≈ 13.5 µM) with Cryptococcus neoformans; 0.5 µg/mL (≈ 0.846 µM) against Candida tropicalis; 2 µg/mL (≈ 3.39 µM) with Nakaseomyces glabratus.
For the molecule `C=C(Br)CN1C[C@H](OCC23C[C@@H]4[C@H](C)CC[C@H]4C4(C=O)CC2C=C(C(C)C)C34C(=O)O)O[C@H](C)[C@@H](OC)C1` (stereo not given in full), the MIC against Aspergillus fumigatus is above 16 µg/mL; with Candida albicans [1], 0.031 µg/mL (≈ 0.0521 µM); in the assay on Candida albicans [2], 1 µg/mL; against Candida albicans [3] it was 0.031 µg/mL (≈ 0.0521 µM); in the assay with Candida albicans [4], 0.016 µg/mL (≈ 0.0269 µM); in the assay with Candida albicans [5] it was 0.5 µg/mL. For the same molecule, the MIC in the assay with Candida albicans [6] was 0.031 µg/mL (≈ 0.0521 µM); in the assay on Candida parapsilosis, above 16 µg/mL; with Cryptococcus neoformans, 0.25 µg/mL (≈ 0.42 µM); against Candida tropicalis it was 0.125 µg/mL (≈ 0.21 µM); with Nakaseomyces glabratus, 0.25 µg/mL (≈ 0.42 µM).
`C=C(CF)CN1C[C@H](OCC23C[C@@H]4[C@H](C)CC[C@H]4C4(C=O)CC2C=C(C(C)C)C34C(=O)O)O[C@H](C)[C@@H](OC)C1` (stereo not given in full): the MIC against Aspergillus fumigatus was above 16 µg/mL; with Candida albicans [1], at most 0.031 µg/mL; in the assay on Candida albicans [2] it was 0.5 µg/mL; against Candida albicans [3], at most 0.031 µg/mL; against Candida albicans [4], at most 0.031 µg/mL; in the assay on Candida albicans [5], 0.5 µg/mL. Moreover, the minimum inhibitory concentration (MIC) with Candida albicans [6] was at most 0.031 µg/mL; against Candida parapsilosis it was above 16 µg/mL; with Cryptococcus neoformans it was 0.25 µg/mL (≈ 0.456 µM); in the assay with Candida tropicalis, 0.25 µg/mL (≈ 0.456 µM); against Nakaseomyces glabratus it was 0.5 µg/mL (≈ 0.913 µM).

The values are drawn from ChEMBL document CHEMBL1135162, “Synthesis and evaluation of N-substituted 1,4-oxazepanyl Sordaricins as selective fungal EF-2 inhibitors” (2002).
